This note sets out measurements from PubChem BioAssay AID623895 (Broad Institute, 2012).

Active and inactive are the calls of the source.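 Rule for the calls: active = compounds with an ATP-loss curve whose half-maximal dose stays within twice the top dose, in every run; inconclusive = mixed run calls, weak flat effects or poor fits; inactive = the rest, including opposite-direction effects.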

This assay is described as follows: cytotoxicity in ldlA[mSR-BI] CHO cells, dose response, cytotoxicity control for SR-BI HDL uptake inhibitor project, cell-based, 24 h, ATP luminescence, dry powder, set 6 (AID 623895). The settings on record: ldlA[mSR-BI] CHO cells viability, ATP luminescence, 24 h; at 35 µM (top of the series). In a few lines:
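Assay system: ldlA[mSR-BI] cells | Quantity: 4,000 cells per well | Buffer or medium: Ham's F12 plus 10% FCS | Incubation: 24 h compound exposure at 37 °C, luminescence read 10 min after reagent | Dosing: 8 compound concentrations | Measure: Viability IC50 from dose-response fit | Technique: ATP luminescence (Cell Titer Glo)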
As to `C[C@H](C(=O)NC1CCCC1)N(C(=O)Cn1nnc(-c2ccc3c(c2)OCO3)n1)C1CCCCC1`, the activity change, negative = cytotoxicity was -16.5% (inactive). Under `C[C@H](CO)N1C[C@H](C)[C@H](CN(C)S(=O)(=O)c2ccc(Cl)cc2)Oc2ccc(NC(=O)Cc3cn(C)c4ccccc34)cc2C1=O` stands -19.8% (inactive); under `C[C@@H]1CN([C@H](C)CO)C(=O)Cc2cc(NC(=O)Cc3cn(C)c4ccccc34)ccc2O[C@H]1CN(C)S(=O)(=O)c1ccc(F)cc1`, -0.321% (inactive); under `C[C@@H]1CN([C@@H](C)CO)C(=O)Cc2cc(NS(=O)(=O)c3cn(C)cn3)ccc2O[C@@H]1CN(C)Cc1ccc(Cl)c(Cl)c1`, -6.37% (inactive). Under `C[C@@H]1CN([C@H](C)CO)C(=O)c2cc(NC(=O)Cc3cn(C)c4ccccc34)ccc2O[C@H]1CN(C)S(=O)(=O)c1ccc(F)cc1` stands -29.1% (inactive). For `C[C@@H]1CN([C@H](C)CO)C(=O)c2cc(NC(=O)CCCN(C)C)ccc2O[C@H]1CN(C)S(=O)(=O)c1ccc(Cl)cc1`, the activity change, negative = cytotoxicity was 15.7% (inactive). For `COc1cc(OC)cc(C(=O)Nc2nc(-c3ccc4c(c3)CCN4C(=O)CN3CCOCC3)cs2)c1`, the activity change, negative = cytotoxicity was 3.74% (inactive). On to `C[C@@H]1CN([C@H](C)CO)C(=O)c2cc(NC(=O)Cn3cnnn3)ccc2O[C@H]1CN(C)S(=O)(=O)c1ccc(Cl)cc1`, for which the activity change, negative = cytotoxicity was 10.5% (inactive). `C[C@@H]1CN([C@@H](C)CO)C(=O)c2cc(NC(=O)NC3CCCCC3)ccc2O[C@H]1CN(C)Cc1ccncc1`: the activity change, negative = cytotoxicity was 5.45% (inactive). Under `C[C@@H]1CN([C@H](C)CO)C(=O)c2cc(NC(=O)CCN3CCOCC3)ccc2O[C@H]1CN(C)S(=O)(=O)c1ccc(Cl)cc1` stands 19.5% (inactive).

Take `C[C@@H]1CN([C@H](C)CO)C(=O)c2cc(NC(=O)Cc3cn(C)c4ccccc34)ccc2O[C@H]1CN(C)C(=O)Nc1ccc(F)cc1`: the activity change, negative = cytotoxicity was -16.3% (inactive). Under `C[C@@H]1CN([C@H](C)CO)C(=O)c2cc(NC(=O)CCCCCC(=O)Nc3ccccc3N)ccc2O[C@H]1CN(C)S(=O)(=O)c1ccc(Cl)cc1` stands -0.144% (inactive); under `Cc1noc(C)c1S(=O)(=O)N(C)C[C@H]1Oc2c(NC(=O)c3nc4ccccc4s3)cccc2C(=O)N([C@H](C)CO)C[C@H]1C`, -8.36% (inactive). As for `CO[C@@H]1CN(C)C(=O)c2ccc(NC(=O)C3CC3)cc2OC[C@@H](C)N(Cc2ccncc2)C[C@H]1C`, the figure is -2.35% (inactive); as for `C[C@@H]1CN([C@H](C)CO)C(=O)c2cc(NC(=O)Cc3cn(C)c4ccccc34)ccc2O[C@H]1CN(C)Cc1ccc(C(=O)Nc2ccccc2N)cc1`, -12.9% (inactive).

For `C[C@@H]1CN([C@@H](C)CO)C(=O)c2cc(NC(=O)Cc3cn(C)c4ccccc34)ccc2O[C@H]1CN(C)S(=O)(=O)c1ccc(Cl)cc1`, the activity change, negative = cytotoxicity is -25.3% (inactive). Take `CO[C@H]1CN(C)C(=O)c2cc(NC(=O)c3ccccc3F)ccc2OC[C@@H](C)N(C(C)=O)C[C@@H]1C`: the activity change, negative = cytotoxicity was 1.07% (inactive). For the compound `C[C@@H]1CN([C@H](C)CO)C(=O)c2cc(NS(=O)(=O)c3ccc(F)cc3)ccc2O[C@H]1CN(C)S(=O)(=O)c1ccc(Cl)cc1`, the activity change, negative = cytotoxicity is -2.92% (inactive). With `C[C@H](CO)N1C[C@H](C)[C@H](CN(C)C)Oc2c(NS(C)(=O)=O)cccc2C1=O`, the activity change, negative = cytotoxicity was 4.96% (inactive).

Consider `COc1ccc(CN(C)C[C@@H]2Oc3ccc(NC(=O)CCCN(C)C)cc3C(=O)N([C@H](C)CO)C[C@H]2C)cc1`, for which the activity change, negative = cytotoxicity is 12.2% (inactive).

As to `O=C(C[C@H]1CC[C@H](NC(=O)CC2CC2)[C@@H](CO)O1)NCc1ccc(Cl)cc1`, the activity change, negative = cytotoxicity is -5.27% (inactive). Under `Cc1ccccc1-c1ccc2c(c1)O[C@H](CN(C)C(=O)Nc1ccc(F)cc1)[C@H](C)CN([C@H](C)CO)S2(=O)=O` stands -28.5% (inactive); under `C[C@@H]1CN([C@H](C)CO)C(=O)c2cc(NC(=O)C3CCCCC3)ccc2O[C@H]1CN(C)C(=O)c1ccc(Cl)cc1`, -24.6% (inactive); under `C[C@@H]1CN([C@H](C)CO)C(=O)c2cc(NC(=O)Cc3cn(C)c4ccccc34)ccc2O[C@H]1CN(C)Cc1ccc2c(c1)OCO2`, -15% (inactive). As for `C[C@@H]1CN([C@H](C)CO)C(=O)c2cc(NC(=O)Cc3cn(C)c4ccccc34)ccc2O[C@H]1CN(C)Cc1ccccc1`, the figure is -31.2% (inactive). For `C[C@@H]1CN([C@H](C)CO)C(=O)c2cc(NC(=O)C3CCOCC3)ccc2O[C@H]1CN(C)S(=O)(=O)c1ccc(Cl)cc1`, the activity change, negative = cytotoxicity was -5.21% (inactive).

`C[C@@H]1CN([C@H](C)CO)C(=O)c2cc(N(C)C)ccc2O[C@H]1CN(C)S(=O)(=O)c1ccc(Cl)cc1`: the activity change, negative = cytotoxicity was -23.7% (inactive). As for `CC(C)NC(=O)Nc1ccc2c(c1)C(=O)N([C@H](C)CO)C[C@@H](C)[C@H](CN(C)S(=O)(=O)c1ccc(Cl)cc1)O2`, the figure is 3.09% (inactive).

For the compound `CC(C)CN(C(=O)COC(=O)C12CC3CC(CC(O)(C3)C1)C2)C1CCS(=O)(=O)C1` (stereo not drawn), the activity change, negative = cytotoxicity is -14.1% (inactive). Under `O=C(C[C@@H]1CC[C@@H](NC(=O)CC2CC2)[C@H](CO)O1)NCc1ccc(Cl)cc1` stands -2.93% (inactive); under `C[C@@H]1CN([C@H](C)CO)C(=O)c2cc(NC(=O)Cc3cn(C)c4ccccc34)ccc2O[C@H]1CN(C)C(=O)Nc1ccc2c(c1)OCO2`, 7.49% (inactive). As for `Cc1noc(C)c1NC(=O)N(C)C[C@@H]1Oc2ccc(NC(=O)Cc3cn(C)c4ccccc34)cc2C(=O)N([C@H](C)CO)C[C@H]1C`, the figure is 10.5% (inactive); as for `C[C@@H]1CN([C@H](C)CO)C(=O)c2cc(NC(=O)Nc3ccccc3)ccc2O[C@H]1CN(C)S(=O)(=O)c1ccc(Cl)cc1`, -34.8% (inactive); as for `C[C@@H]1CN([C@H](C)CO)C(=O)c2cc(NC(=O)Cc3cn(C)c4ccccc34)ccc2O[C@H]1CN(C)C(=O)NC1CCCCC1`, 5.85% (inactive). Under `C[C@@H]1CN([C@@H](C)CO)C(=O)Cc2cc(NC(=O)CCCN(C)C)ccc2O[C@H]1CN(C)Cc1ccncc1` stands 0.314% (inactive); under `C[C@@H]1CN([C@H](C)CO)C(=O)c2cc(NC(=O)Cc3cn(C)c4ccccc34)ccc2O[C@H]1CN(C)Cc1ccncc1`, -16.9% (inactive); under `COc1ccc(S(=O)(=O)N(C)C[C@@H]2Oc3ccc(NC(=O)Cc4cn(C)c5ccccc45)cc3C(=O)N([C@H](C)CO)C[C@H]2C)cc1`, -20.3% (inactive). In the case of `Cc1ccc(S(=O)(=O)N(C)C[C@@H]2Oc3ccc(NC(=O)Cc4cn(C)c5ccccc45)cc3C(=O)N([C@H](C)CO)C[C@H]2C)cc1`, the activity change, negative = cytotoxicity is -12.8% (inactive). As for `C[C@@H]1CN([C@H](C)CO)C(=O)c2cc(NC(=O)Cc3cn(C)c4ccccc34)ccc2O[C@H]1CN(C)S(=O)(=O)c1cn(C)cn1`, the activity change, negative = cytotoxicity is -6.33% (inactive). Under `COc1ccc2c(c1)CC(C1(O)C(=O)N(C)c3ccccc31)C2=O` (stereo not drawn) stands -9.47% (inactive); under `CO[C@H]1CN(C)C(=O)c2ccc(NC(=O)C3CCCC3)cc2OC[C@@H](C)N(C(=O)CC2CC2)C[C@@H]1C`, -11.9% (inactive).

Take `C[C@@H]1CN([C@H](C)CO)C(=O)c2cc(NC(=O)Cc3cn(C)c4ccccc34)ccc2O[C@H]1CN(C)C(=O)Nc1ccc(C(F)(F)F)cc1`: the activity change, negative = cytotoxicity was -31.9% (inactive).

As to `CCCNC(=O)N(C)C[C@@H]1Oc2cc(-c3cncnc3)ccc2S(=O)(=O)N([C@@H](C)CO)C[C@@H]1C`, the activity change, negative = cytotoxicity was -5.43% (inactive). `C[C@@H]1CN([C@H](C)CO)C(=O)c2cc(NC(=O)Cc3cn(C)c4ccccc34)ccc2O[C@H]1CN(C)C(=O)Nc1ccccc1`: the activity change, negative = cytotoxicity was -12.4% (inactive). Consider `C[C@@H]1CN([C@H](C)CO)C(=O)c2cc(NC(=O)Cc3cn(C)c4ccccc34)ccc2O[C@H]1CN(C)C`, for which the activity change, negative = cytotoxicity was 6.87% (inactive). On to `C[C@@H]1CN([C@H](C)CO)C(=O)c2cc(NS(C)(=O)=O)ccc2O[C@H]1CN(C)S(=O)(=O)c1ccc(Cl)cc1`, for which the activity change, negative = cytotoxicity is -14.8% (inactive). Under `C[C@@H]1CN([C@H](C)CO)C(=O)c2cc(NC(=O)CCC(F)(F)F)ccc2O[C@H]1CN(C)S(=O)(=O)c1ccc(Cl)cc1` stands -19.4% (inactive); under `C[C@@H]1CN([C@H](C)CO)C(=O)c2cc(NC(=O)Cc3cn(C)c4ccccc34)ccc2O[C@H]1CN(C)S(C)(=O)=O`, -4.79% (inactive). As for `COCC(=O)N1CCc2cc(-c3csc(NC(=O)c4cc(OC)cc(OC)c4)n3)ccc21`, the activity change, negative = cytotoxicity was 3.3% (inactive). Regarding `C[C@@H]1CN([C@H](C)CO)C(=O)c2cc(NC(=O)C3CCCCC3)ccc2O[C@H]1CN(C)S(=O)(=O)c1ccc(Cl)cc1`, the activity change, negative = cytotoxicity is -30.6% (inactive). As for `C[C@@H]1CN([C@H](C)CO)C(=O)c2cc(NC(=O)Nc3ccc(F)cc3)ccc2O[C@H]1CN(C)S(=O)(=O)c1ccc(Cl)cc1`, the activity change, negative = cytotoxicity is -20.6% (inactive). Turning to `Cc1noc(C)c1S(=O)(=O)Nc1ccc2c(c1)C(=O)N([C@H](C)CO)C[C@@H](C)[C@H](CN(C)S(=O)(=O)c1ccc(Cl)cc1)O2`, the activity change, negative = cytotoxicity is -15.6% (inactive). As for `C[C@H](CO)N1C[C@H](C)[C@H](CN(C)CC2CCCCC2)Oc2c(NS(=O)(=O)c3cn(C)cn3)cccc2C1=O`, the figure is 5.52% (inactive).
